Where “and” joins values, the source holds several entries; their conditions need not be identical. Identical values can stand only once.
System: Fibroblast
Assay: Multiplex assay against human fibroblast
Format: toxicity, cell-based
How it was run: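 Hoechst33342, BioTracker Green Microtubule Cytoskeleton Dye, MitoTracker Red and Annexin V Alexa Fluor 680 were added to live cells at seeding, and imaging on a CQ1 microscope at 37°C and 5% CO2 followed compound addition. Gating by CellPathfinder machine learning separated cells into Hoechst high-intensity objects or normal cells, then normal cells into healthy, pyknosed or fragmented nuclei, then pyknosed cells into mitotic or apoptotic. Per cents of healthy-nucleus cells are reported for the tubulin, mitochondrial-mass and membrane-permeability phenotypes.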

[1] = 12 h, 1 µM, compound concentration 1 uM, replicate 1
[2] = 12 h, 1 µM, compound concentration 1 uM, replicate 2
[3] = 12 h, 10 µM, compound concentration 10 uM, replicate 1
[4] = 12 h, 10 µM, compound concentration 10 uM, replicate 2
[5] = 24 h, 1 µM, compound concentration 1 uM, replicate 1
[6] = 24 h, 1 µM, compound concentration 1 uM, replicate 2
[7] = 24 h, 10 µM, compound concentration 10 uM, replicate 1
[8] = 24 h, 10 µM, compound concentration 10 uM, replicate 2
[9] = 48 h, 10 µM, compound concentration 10 uM, replicate 1
[10] = 48 h, 10 µM, compound concentration 10 uM, replicate 2

## CN1CCN(C(=O)C(C)(C)c2ccc(C(=O)Nc3cn4cc(-c5cc(C(C)(C)C)cc(C(C)(C)C)c5)ccc4n3)cc2)CC1 [T3-CLK-N]
[1]
  Population Apoptotic (%): 84%
  Population Fragmented Nuclei (%): 34%
  Population Healthy Nuclei (%): 52%
  Population Hoechst High Intensity Objects (%): 19%
  Population Membrane Permeable-Phenotype (%): 8%
  Population Mitochondria Different-Phenotype (%): 1%
  Population Mitotic Cells (%): 16%
  Population Normal (%): 80%
  Population Pyknosed Nuclei (%): 13%
  Population Tubulin-Different-Phenotype (%): 3%
  Total Cell Count: 237
[2]
  Population Apoptotic (%): 42%
  Population Fragmented Nuclei (%): 44%
  Population Healthy Nuclei (%): 44%
  Population Hoechst High Intensity Objects (%): 26%
  Population Membrane Permeable-Phenotype (%): 14%
  Population Mitochondria Different-Phenotype (%): 11%
  Population Mitotic Cells (%): 57%
  Population Normal (%): 73%
  Population Pyknosed Nuclei (%): 11%
  Population Tubulin-Different-Phenotype (%): 22%
  Total Cell Count: 83
[3]
  Population Apoptotic (%): 78%
  Population Fragmented Nuclei (%): 39%
  Population Healthy Nuclei (%): 45%
  Population Hoechst High Intensity Objects (%): 16%
  Population Membrane Permeable-Phenotype (%): 23%
  Population Mitochondria Different-Phenotype (%): 1%
  Population Mitotic Cells (%): 21%
  Population Normal (%): 83%
  Population Pyknosed Nuclei (%): 14%
  Population Tubulin-Different-Phenotype (%): 21%
  Total Cell Count: 260
[4]
  Population Apoptotic (%): 50%
  Population Fragmented Nuclei (%): 40%
  Population Healthy Nuclei (%): 30%
  Population Hoechst High Intensity Objects (%): 39%
  Population Membrane Permeable-Phenotype (%): 30%
  Population Mitochondria Different-Phenotype (%): 23%
  Population Mitotic Cells (%): 50%
  Population Normal (%): 60%
  Population Pyknosed Nuclei (%): 28%
  Population Tubulin-Different-Phenotype (%): 23%
  Total Cell Count: 69
[5]
  Population Apoptotic (%): 73%
  Population Fragmented Nuclei (%): 31%
  Population Healthy Nuclei (%): 51%
  Population Hoechst High Intensity Objects (%): 16%
  Population Membrane Permeable-Phenotype (%): 9%
  Population Mitochondria Different-Phenotype (%): 2%
  Population Mitotic Cells (%): 26%
  Population Normal (%): 83%
  Population Pyknosed Nuclei (%): 16%
  Population Tubulin-Different-Phenotype (%): 6%
  Total Cell Count: 243
[6]
  Population Apoptotic (%): 40%
  Population Fragmented Nuclei (%): 42%
  Population Healthy Nuclei (%): 48%
  Population Hoechst High Intensity Objects (%): 28%
  Population Membrane Permeable-Phenotype (%): 11%
  Population Mitochondria Different-Phenotype (%): 11%
  Population Mitotic Cells (%): 60%
  Population Normal (%): 71%
  Population Pyknosed Nuclei (%): 8%
  Population Tubulin-Different-Phenotype (%): 11%
  Total Cell Count: 78
[7]
  Population Apoptotic (%): 82%
  Population Fragmented Nuclei (%): 32%
  Population Healthy Nuclei (%): 54%
  Population Hoechst High Intensity Objects (%): 10%
  Population Membrane Permeable-Phenotype (%): 22%
  Population Mitochondria Different-Phenotype (%): 5%
  Population Mitotic Cells (%): 17%
  Population Normal (%): 89%
  Population Tubulin-Different-Phenotype (%): 30%
  Total Cell Count: 245
[8]
  Population Apoptotic (%): 33%
  Population Fragmented Nuclei (%): 55%
  Population Healthy Nuclei (%): 30%
  Population Hoechst High Intensity Objects (%): 38%
  Population Membrane Permeable-Phenotype (%): 38%
  Population Mitochondria Different-Phenotype (%): 15%
  Population Mitotic Cells (%): 66%
  Population Normal (%): 61%
  Population Pyknosed Nuclei (%): 13%
  Population Tubulin-Different-Phenotype (%): 23%
  Total Cell Count: 70

## CN1CCN(C(=O)C(C)(C)c2ccc(C(=O)Nc3cn4cc(-c5ccncc5)ccc4n3)cc2)CC1 [T3-CLK]
[3]
  Population Apoptotic (%): 65% and 61% and 86%
  Population Fragmented Nuclei (%): 35% and 22%
  Population Healthy Nuclei (%): 48% and 50% and 64%
  Population Hoechst High Intensity Objects (%): 12% and 17%
  Population Mitochondria Different-Phenotype (%): 6%
  Population Mitotic Cells (%): 35% and 38% and 13%
  Population Normal (%): 87% and 82%
  Population Pyknosed Nuclei (%): 15% and 14% and 13%
  Total Cell Count: 145 and 330 and 306
[4]
  Population Membrane Permeable-Phenotype (%): 31% and 20% and 21%
  Population Normal (%): 73% and 49% and 92%
  Population Pyknosed Nuclei (%): 6% and 9% and 11%
  Population Tubulin-Different-Phenotype (%): 44% and 60% and 94%
  Total Cell Count: 87 and 63 and 57
[7]
  Population Apoptotic (%): 69% and 55% and 80%
  Population Fragmented Nuclei (%): 37% and 35% and 18%
  Population Healthy Nuclei (%): 48% and 45% and 67%
  Population Hoechst High Intensity Objects (%): 18% and 11% and 13%
  Population Mitotic Cells (%): 30% and 44% and 20%
  Population Normal (%): 81% and 88% and 86%
  Population Pyknosed Nuclei (%): 13% and 19%
  Total Cell Count: 335 and 161 and 296
[8]
  Population Membrane Permeable-Phenotype (%): 33% and 17%
  Population Normal (%): 58% and 90% and 61%
  Population Pyknosed Nuclei (%): 9% and 11% and 6%
  Population Tubulin-Different-Phenotype (%): 33% and 88% and 50%
  Total Cell Count: 53 and 57 and 76
[9]
  Population Apoptotic (%): 52%
  Population Fragmented Nuclei (%): 52%
  Population Healthy Nuclei (%): 32%
  Population Hoechst High Intensity Objects (%): 17%
  Population Membrane Permeable-Phenotype (%): 32%
  Population Mitochondria Different-Phenotype (%): 20%
  Population Mitotic Cells (%): 47%
  Population Normal (%): 82%
  Population Pyknosed Nuclei (%): 15%
  Population Tubulin-Different-Phenotype (%): 76%
  Total Cell Count: 162
[10]
  Population Apoptotic (%): 63%
  Population Fragmented Nuclei (%): 38%
  Population Healthy Nuclei (%): 49%
  Population Hoechst High Intensity Objects (%): 6%
  Population Membrane Permeable-Phenotype (%): 47%
  Population Mitochondria Different-Phenotype (%): 15%
  Population Mitotic Cells (%): 36%
  Population Normal (%): 93%
  Population Pyknosed Nuclei (%): 12%
  Population Tubulin-Different-Phenotype (%): 65%
  Total Cell Count: 95

Source: ChEMBL document CHEMBL4689842, “EUbOPEN Chemogenomics Library wave 1” (2021)
